Assay results taken from ChEMBL document CHEMBL3585255, “The Cephalostatins. 24. Isolation, Structure, and Cancer Cell Growth Inhibition of Cephalostatin 20” (2015).

How the values were obtained:
Type in all cases: functional
SF-268 = assay: Cytotoxicity against human SF268 cells after 48 hrs by sulforhodamine B assay; details: SF-268, 48 h
In short: (§1)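 Cells in RPMI1640 with 5% fetal bovine serum were plated in 96-well plates and incubated 24 h before serial dilutions of compound were added. After 48 h exposure, cells were fixed with trichloroacetic acid and stained with sulforhodamine B, and optical density was read on a plate reader. GI50, the concentration giving 50% reduction in net protein increase, was calculated from the OD data.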

[1] = Cytotoxicity against human BxPC3 cells after 48 hrs by sulforhodamine B assay; details: BXPC-3, 48 h; in short: as §1
[2] = Cytotoxicity against human KM20L2 cells after 48 hrs by sulforhodamine B assay; details: KM-20L2, 48 h; in short: as §1
DU-145 = assay: Cytotoxicity against human DU145 cells after 48 hrs by sulforhodamine B assay; details: DU-145, 48 h; in short: as §1
NCI-H460 = assay: Cytotoxicity against human NCI-H460 cells after 48 hrs by sulforhodamine B assay; details: NCI-H460, 48 h; in short: as §1
MCF7 = assay: Cytotoxicity against human MCF7 cells after 48 hrs by sulforhodamine B assay; details: MCF7, 48 h; in short: as §1

## C[C@H]1[C@H]2C[C@@H](O)c3c4c(cc(c32)OC12OC(C)(C)C[C@H]2O)[C@@]1(C)Cc2nc3c(nc2C[C@@H]1CC4)C[C@@]1(C)[C@@H](CC[C@H]2C4=C[C@@H]5O[C@@]6(C[C@]5(O)[C@@]4(C)[C@H](O)C[C@@H]21)O[C@](C)(CO)C[C@H]6O)C3 (stereo partly drawn) [CEPHALOSTATIN 6]
SF-268
  GI50: 610 nM
[1]
  GI50: 380 nM
[2]
  GI50: 390 nM
DU-145
  GI50: > 1100 nM
NCI-H460
  GI50: 320 nM
MCF7
  GI50: 550 nM

## C[C@@H]1[C@]2(O[C@H]3C=C4[C@@H]5CC[C@H]6Cc7nc8c(nc7C[C@]6(C)[C@H]5C[C@@H](O)[C@]4(C)[C@]31O)C[C@@H]1CC[C@H]3C4=C[C@@H]5O[C@]6(CC[C@](C)(O)CO6)C[C@]5(O)[C@@]4(C)[C@H](O)C[C@@H]3[C@@]1(C)C8)O[C@](C)(CO)C[C@H]2O [CEPHALOSTATIN 7]
SF-268
  GI50: 110 nM
[1]
  GI50: 5 nM
[2]
  GI50: 48 nM
DU-145
  GI50: 470 nM
NCI-H460
  GI50: 8.2 nM
MCF7
  GI50: 50 nM

## C[C@@H]1[C@]2(O[C@H]3C=C4[C@@H]5CC[C@H]6Cc7nc8c(nc7C[C@]6(C)[C@H]5C[C@@H](O)[C@]4(C)[C@]31O)C[C@@H]1CC[C@H]3C4=CC[C@@H]5[C@H](C)[C@@](O)([C@H](O)CC(C)(C)O)OC[C@]45C(=O)C[C@]3(O)[C@@]1(C)C8)O[C@](C)(CO)C[C@H]2O
SF-268
  GI50: 36 nM
[1]
  GI50: 16 nM
[2]
  GI50: 7.2 nM
DU-145
  GI50: 210 nM
NCI-H460
  GI50: 6 nM
MCF7
  GI50: 22 nM

## C[C@@H]1[C@H]2CC=C3[C@@H]4CC[C@H]5Cc6nc7c(nc6C[C@]5(C)[C@@]4(O)CC(=O)[C@@]32CO[C@]12OC(C)(C)C[C@H]2O)C[C@@H]1CC[C@H]2C3=C[C@@H]4O[C@@]5(CC[C@](C)(O)CO5)[C@@H](C)[C@]4(O)[C@@]3(C)[C@H](O)C[C@@H]2[C@@]1(C)C7 [CEPHALOSTATIN 16]
SF-268
  GI50: 5.2 nM
[1]
  GI50: 0.44 nM
[2]
  GI50: 0.6 nM
DU-145
  GI50: 12 nM
NCI-H460
  GI50: 0.64 nM
MCF7
  GI50: 1.1 nM

## CO[C@H]1c2nc3c(nc2C[C@@H]2CC[C@H]4C5=CC[C@@H]6[C@H](C)[C@@]7(OC[C@]56C(=O)C[C@@H]4[C@]21C)OC(C)(C)C[C@H]7O)C[C@@]1(C)[C@@H](CC[C@H]2C4=C[C@@H]5O[C@]6(O[C@](C)(CO)C[C@H]6O)[C@@H](C)[C@]5(O)[C@@]4(C)[C@H](O)C[C@@H]21)C3 [CEPHALOSTATIN 19]
SF-268
  GI50: 78 nM
[1]
  GI50: 3.9 nM
[2]
  GI50: 6.1 nM
DU-145
  GI50: 30 nM
NCI-H460
  GI50: 5.3 nM
MCF7
  GI50: 7.4 nM

## CO[C@H]1c2nc3c(nc2C[C@@H]2CC[C@H]4C5=C[C@@H]6O[C@]7(O[C@](C)(CO)C[C@H]7O)[C@@H](C)[C@]6(O)[C@@]5(C)[C@H](O)C[C@@H]4[C@]21C)C[C@@]1(C)[C@@H](CC[C@H]2C4=CC[C@@H]5[C@H](C)[C@@]6(OC[C@]45C(=O)C[C@@H]21)OC(C)(C)C[C@H]6O)C3 [CEPHALOSTATIN 18]
SF-268
  GI50: 7.8 nM
[1]
  GI50: 3.3 nM
[2]
  GI50: 3.1 nM
DU-145
  GI50: 20 nM
NCI-H460
  GI50: 2.8 nM
MCF7
  GI50: 3.3 nM

## CO[C@H]1c2nc3c(nc2C[C@@H]2CC[C@H]4C5=CC[C@@H]6[C@@H](C)[C@]7(OC[C@]56C(=O)C[C@@H]4[C@]21C)OC(C)(C)C[C@H]7O)C[C@@]1(C)[C@@H](CC[C@H]2C4=C[C@@H]5O[C@]6(O[C@](C)(CO)C[C@H]6O)[C@@H](C)[C@]5(O)[C@@]4(C)[C@H](O)C[C@@H]21)C3 [CEPHALOSTATIN 11]
SF-268
  GI50: 27 nM
[1]
  GI50: 4.9 nM
[2]
  GI50: 6.3 nM
DU-145
  GI50: 23 nM
NCI-H460
  GI50: 5.4 nM
MCF7
  GI50: 4.1 nM

## C[C@@H]1[C@]2(O[C@H]3C=C4[C@@H]5CC[C@H]6Cc7nc8c(nc7C[C@]6(C)[C@H]5C[C@@H](O)[C@]4(C)[C@]31O)C[C@@H]1CC[C@H]3C4=CC[C@@H]5[C@H](C)[C@@]6(OC[C@]45C(=O)C[C@]3(O)[C@@]1(C)C8)OC(C)(C)[C@@H](C)[C@H]6O)O[C@](C)(CO)C[C@H]2O [CEPHALOSTATIN 3]
SF-268
  GI50: 0.58 nM
[1]
  GI50: 0.043 nM
[2]
  GI50: 0.096 nM
DU-145
  GI50: 0.16 nM
NCI-H460
  GI50: 0.043 nM
MCF7
  GI50: 0.032 nM

## C[C@@H]1[C@]2(O[C@H]3C=C4[C@@H]5CC[C@H]6Cc7nc8c(nc7C[C@]6(C)[C@H]5C[C@@H](O)[C@]4(C)[C@]31O)C[C@@H]1CC[C@H]3C4=C[C@@H]5O[C@]6(O[C@](C)(CO)C[C@H]6O)[C@@H](C)[C@]5(O)[C@@]4(C)[C@H](O)C[C@@H]3[C@@]1(C)[C@H]8O)O[C@](C)(CO)C[C@H]2O [CEPHALOSTATIN 13]
SF-268
  GI50: 340 nM
[1]
  GI50: 310 nM
[2]
  GI50: 470 nM
DU-145
  GI50: 1100 nM
NCI-H460
  GI50: 370 nM
MCF7
  GI50: 290 nM

## C[C@@H]1[C@]2(O[C@H]3C=C4[C@@H]5CC[C@H]6Cc7nc8c(nc7C[C@]6(C)[C@H]5C[C@@H](O)[C@]4(C)[C@]31O)C[C@@H]1CC[C@H]3C4=CC[C@@H]5[C@H](C)[C@@]6(OC[C@]45C(=O)C[C@@H]3[C@@]1(C)C8)OC(C)(C)C[C@H]6O)O[C@](C)(CO)C[C@H]2O [CEPHALOSTATIN 1]
SF-268
  GI50: 1.6 nM
[1]
  GI50: 0.044 nM
[2]
  GI50: 0.066 nM
DU-145
  GI50: 0.11 nM
NCI-H460
  GI50: 0.044 nM
MCF7
  GI50: 0.099 nM

## C[C@@H]1[C@H]2C[C@@H]3O[C@@]34[C@]3(O)CC[C@H]5Cc6nc7c(nc6C[C@]5(C)C3=CC(=O)[C@]24CO[C@]12OC(C)(C)[C@@H](C)[C@H]2O)C[C@@H]1CC[C@H]2C3=C[C@@H]4O[C@]5(O[C@](C)(CO)C[C@H]5O)[C@@H](C)[C@]4(O)[C@@]3(C)[C@H](O)C[C@@H]2[C@@]1(C)C7 [CEPHALOSTATIN 15]
SF-268
  GI50: 63 nM
[1]
  GI50: 50 nM
[2]
  GI50: 63 nM
DU-145
  GI50: 140 nM
NCI-H460
  GI50: 68 nM
MCF7
  GI50: 45 nM

## C[C@@H]1[C@]2(O[C@H]3C=C4[C@@H]5CC[C@H]6Cc7nc8c(nc7C[C@]6(C)[C@H]5C[C@@H](O)[C@]4(C)[C@]31O)C[C@@H]1CC[C@H]3C4=C[C@@H]5O[C@]6(O[C@](C)(CO)C[C@H]6O)[C@@H](C)[C@]5(O)[C@@]4(C)[C@H](O)C[C@@H]3[C@@]1(C)C8)O[C@](C)(CO)C[C@H]2O [CEPHALOSTATIN 12]
SF-268
  GI50: 150 nM
[1]
  GI50: 31 nM
[2]
  GI50: 38 nM
DU-145
  GI50: 440 nM
NCI-H460
  GI50: 37 nM
MCF7
  GI50: 33 nM

## C[C@@H]1[C@H]2CC=C3[C@H]4CC[C@H]5Cc6nc7c(nc6C[C@]5(C)[C@@]4(O)CC(=O)[C@@]32CO[C@]12OC(C)(C)C[C@H]2O)C[C@@H]1CC[C@H]2C3=C[C@@H]4O[C@]5(O[C@](C)(CO)C[C@H]5O)[C@@H](C)[C@]4(O)[C@@]3(C)[C@H](O)C[C@@H]2[C@@]1(C)C7 [CEPHALOSTATIN 17]
SF-268
  GI50: 2.7 nM
[1]
  GI50: 0.36 nM
[2]
  GI50: 0.58 nM
DU-145
  GI50: 3.3 nM
NCI-H460
  GI50: 0.46 nM
MCF7
  GI50: 0.43 nM
